Data set [1] in a line: folding enthalpy; higher = less favourable; fluorescence melt of hairpins on a sequencing array, two-state fit. Particulars: sodium 0.088 M. The gist of the method: (§1)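 Melting temperature and folding enthalpy were obtained by bootstrapped two-state fitting. Fits used Cy3 fluorescence of library hairpins with annealed Cy3 and quencher oligos on a sequenced MiSeq flow cell, imaged in 50 mM Na-HEPES pH 8.0, 25 mM NaCl in 2.5 °C steps up to 60 °C and normalised to pre-quench Cy3 and control constructs. Four replicates were combined by inverse-variance weighting, and fitted temperatures were raised by 9.35 °C to match UV melts.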

Data set [2] is described as follows: melting temperature; fluorescence melt of hairpins on a sequencing array, two-state fit, raised by 9.35 °C to match UV melts. Conditions: sodium 0.088 M. The gist of the method:
as §1

In the case of GCTCCCGGAAACGGGGGC ((.((((....)))).)), the folding enthalpy in data set [1] was -26.7 kcal/mol. In data set [2], the Tm is 68.5 °C.
GCTCCGCCGAAAGGCAGC (((..(((....)))))): the folding enthalpy in data set [1] is -9.89 kcal/mol. Moreover, the Tm in data set [2] was determined as 35.1 °C.
As for GCTCCGCGAAAGCAGCGC ((.(.((....)).).)), in data set [1], the folding enthalpy is -17.1 kcal/mol. Further, in data set [2], the Tm was 43.7 °C.
For GCTCCGCGAAAGCCCAGC (((..((....))..))), in that order: -5.26 kcal/mol and 23.2 °C.
GCTCCGCGAAAGCCGGGC ((.(.((....)).).)): in data set [1], the folding enthalpy was -16.4 kcal/mol. Besides, the Tm in data set [2] worked out at 50 °C.
Consider GCTCCGCGAAAGCGAAGC (((.(((....))).))), for which the folding enthalpy in data set [1] was -29 kcal/mol. In addition, the Tm in data set [2] was 56.4 °C.
Take GCTCCGCGAAAGCGACGC ((..(((....)))..)): the folding enthalpy in data set [1] is -18.4 kcal/mol. The Tm in data set [2] came out at 42.6 °C.
Regarding GCTCCGCGAAAGCGCTGC ((..(((....)))..)), in data set [1], the folding enthalpy was -12.3 kcal/mol. In data set [2], the Tm came to 37.4 °C.
GCTCCGTCGAAAGACAGC (((..(((....)))))): the folding enthalpy in data set [1] was -15 kcal/mol. Further, in data set [2], the Tm is 32.4 °C.
On to GCTCCTGGAAACAAGAGC ((((.((....)).)))), for which, in data set [1], the folding enthalpy was -27.9 kcal/mol. Moreover, the Tm in data set [2] is 34.8 °C.
For GCTCCTGGAAACAGAAGC (((.(((....))).))), in that order: -28.5 kcal/mol and 39.9 °C.
For GCTCCTGGAAACGGGAGC (((((.(....).))))), the folding enthalpy in data set [1] is -41.1 kcal/mol. Further, in data set [2], the Tm is 59.5 °C.
Take GCTCGACGAAAGTCCAGC (((.(((....))).))): the folding enthalpy in data set [1] was -24.1 kcal/mol. In addition, the Tm in data set [2] was 44.6 °C.
As for GCTCGCCGAAAGGCAAGC (((.(((....))).))), the folding enthalpy in data set [1] was -29.1 kcal/mol. In addition, in data set [2], the Tm worked out at 54.7 °C.
With GCTCGCGAAAGCGAAAGC ((((((....)))..))), the folding enthalpy in data set [1] was -14.4 kcal/mol. Further, the Tm in data set [2] worked out at 54.3 °C.
The like results for GCTCGCGAAAGCGACAGC ((((((....)))..))) were, in that order, -10.7 kcal/mol and 47.5 °C.
The like results for GCTCGCGAAAGCGCAAGC ((((((....)))..))) were, in that order, -12.4 kcal/mol and 48.5 °C.
Regarding GCTCGCGAAAGCGCCAGC ((((((....)))..))), the folding enthalpy in data set [1] was -8.57 kcal/mol. In data set [2], the Tm worked out at 42.1 °C.
In the case of GCTCGCGAAAGCGGGAGC ((((((....)))..))), the folding enthalpy in data set [1] is -15.7 kcal/mol. In addition, the Tm in data set [2] amounted to 55.1 °C.
As to GCTCGCGAAAGCGTGAGC ((((((....)))..))), the folding enthalpy in data set [1] is -18 kcal/mol. Besides, the Tm in data set [2] was determined as 53.4 °C.
For GCTCGCGGAAACACGAGC (((((.(....).))))), in that order: -44.6 kcal/mol and 55.2 °C.
Consider GCTCGGCGAAAGCCACGC ((..(((....)))..)), for which the folding enthalpy in data set [1] is -11.5 kcal/mol. Also, the Tm in data set [2] was 43.3 °C.
For the sequence GCTCGGCGAAAGCCCAGC (((.(((....))).))), in data set [1], the folding enthalpy was -42.5 kcal/mol. Moreover, the Tm in data set [2] is 44.2 °C.
In the case of GCTCGGCGAAAGCCGCGC ((.((((....)))).)), the folding enthalpy in data set [1] is -18.5 kcal/mol. For the same sequence, the Tm in data set [2] was 65.1 °C.
For GCTCGGCGAAAGCTAAGC (((..((....))..))), in that order: -15.8 kcal/mol and 44.4 °C.
GCTCGGGGAAACCCGAAC (.(((((....))))).): the folding enthalpy in data set [1] is -12.6 kcal/mol. Moreover, the Tm in data set [2] was 45.9 °C.
Regarding GCTCGGGGAAACCTGAGC ((((.((....)).)))), in data set [1], the folding enthalpy was -35.1 kcal/mol. The Tm in data set [2] was 59.3 °C.
Consider GCTCGTCCGAAAGGAAGC (((..(((....)))))), for which, in data set [1], the folding enthalpy is -8.41 kcal/mol. Moreover, the Tm in data set [2] was found to be 36.6 °C.
For GCTCGTCGAAAGACTAGC (((.(((....))).))), in that order: -39 kcal/mol and 49 °C.
Take GCTCTACGAAAGTACAGC (((.(((....))).))): the folding enthalpy in data set [1] is -21.5 kcal/mol. The Tm in data set [2] was 35.5 °C.
The like results for GCTCTATCGAAAGATAGC (((..(((....)))))) were, in that order, -13.6 kcal/mol and 30.2 °C.
For GCTCTCCGAAAGGAAAGC (((.(((....))).))), in that order: -28.4 kcal/mol and 46.5 °C.
Consider GCTCTCCGAAAGGATAGC (((.(((....))).))), for which the folding enthalpy in data set [1] was -34.7 kcal/mol. Further, the Tm in data set [2] was 49.1 °C.
GCTCTCGAAAGAGACAGC ((((((....)))..))): in data set [1], the folding enthalpy is -17.8 kcal/mol. Further, in data set [2], the Tm came out at 35.9 °C.
Consider GCTCTCGAAAGAGCCAGC ((((((....)))..))), for which, in data set [1], the folding enthalpy was -11.3 kcal/mol. The Tm in data set [2] was 37.5 °C.
Take GCTCTCGAAAGAGTAGC ((((((....))).))): in data set [1], the folding enthalpy is -27.8 kcal/mol. Moreover, the Tm in data set [2] worked out at 47.2 °C.
The like results for GCTCTGCGAAAGCAACGC ((..(((....)))..)) were, in that order, -9.7 kcal/mol and 31.8 °C.
Take GCTCTGCGAAAGCACAGC (((.(((....))).))): in data set [1], the folding enthalpy is -25.6 kcal/mol. In data set [2], the Tm was found to be 38.6 °C.
For GCTCTGCGAAAGCACGGC ((..(((....)))..)), in that order: -14.6 kcal/mol and 39.7 °C.
Turning to GCTCTGCGAAAGCAGTGC ((.((((....)))).)), in data set [1], the folding enthalpy was -16.7 kcal/mol. Moreover, in data set [2], the Tm came out at 62 °C.
Regarding GCTCTGCGAAAGCATCGC ((..(((....)))..)), the folding enthalpy in data set [1] was -16.3 kcal/mol. Further, the Tm in data set [2] came to 35.4 °C.
GCTCTGCGAAAGCCCAGC (((..((....))..))): the folding enthalpy in data set [1] was -9.22 kcal/mol. Moreover, the Tm in data set [2] was 30.5 °C.
Take GCTCTGCGAAAGCCGCGC ((.(.((....)).).)): the folding enthalpy in data set [1] was -15 kcal/mol. Besides, the Tm in data set [2] amounted to 39.4 °C.
For GCTCTGCGAAAGCTGAGC ((((.((....)).)))), the folding enthalpy in data set [1] is -41.2 kcal/mol. Besides, the Tm in data set [2] is 68.3 °C.
The like results for GCTCTGGGAAACTGGAGC ((((..(....)..)))) were, in that order, -34.1 kcal/mol and 45.9 °C.
In the case of GCTCTTACGAAAGTAAGC (((..(((....)))))), the folding enthalpy in data set [1] is -9.83 kcal/mol. Further, the Tm in data set [2] amounted to 34.7 °C.
On to GCTGACCCGAAAGGGAGC (((..(((....)))))), for which the folding enthalpy in data set [1] is -14.7 kcal/mol. Besides, the Tm in data set [2] is 41.8 °C.
For the sequence GCTGACCGAAAGGTGAGC (((.(((....))).))), in data set [1], the folding enthalpy was -38.4 kcal/mol. In addition, the Tm in data set [2] worked out at 55.4 °C.
Regarding GCTGACGAAAGTCGAAGC ((((((....)))..))), the folding enthalpy in data set [1] was -19.1 kcal/mol. Also, the Tm in data set [2] is 48.5 °C.
With GCTGACGGAAACGTCAAC (.(((((....))))).), in data set [1], the folding enthalpy is -14.3 kcal/mol. Also, the Tm in data set [2] is 43.2 °C.
The like results for GCTGAGCGAAAGCCAAGC (((..((....))..))) were, in that order, -18.8 kcal/mol and 48.6 °C.
Regarding GCTGAGCGAAAGCCCTGC ((.(.((....)).).)), in data set [1], the folding enthalpy is -17.7 kcal/mol. Also, the Tm in data set [2] came to 42.5 °C.
Take GCTGAGCGAAAGCGCCGC ((.(.((....)).).)): the folding enthalpy in data set [1] is -15.2 kcal/mol. Moreover, the Tm in data set [2] was determined as 50.5 °C.
With GCTGAGCGAAAGCTAGC (((.(((....)))))), the folding enthalpy in data set [1] was -26.3 kcal/mol. In data set [2], the Tm came out at 53 °C.
Take GCTGAGCGAAAGCTAGGC ((..(((....)))..)): the folding enthalpy in data set [1] was -20.3 kcal/mol. Besides, the Tm in data set [2] was found to be 52.7 °C.
On to GCTGATGGAAACATCAGC (((((((....))))))), for which the folding enthalpy in data set [1] is -43.5 kcal/mol. Moreover, the Tm in data set [2] came to 67.6 °C.
For GCTGATGGAAACATTGGC ((..(((....)))..)), in that order: -31 kcal/mol and 36 °C.
For GCTGCACCGAAAGGTAGC (((..(((....)))))), in that order: -13.4 kcal/mol and 49.2 °C.
As for GCTGCAGGAAACTACAGC ((((.((....)).)))), the folding enthalpy in data set [1] was -33.9 kcal/mol. For the same sequence, in data set [2], the Tm was 45.6 °C.
Consider GCTGCATCGAAAGATAGC (((..(((....)))))), for which the folding enthalpy in data set [1] is -17 kcal/mol. In addition, the Tm in data set [2] was 35.6 °C.
As to GCTGCCCGAAAGGGAGC (((.(((....)))))), in data set [1], the folding enthalpy is -23 kcal/mol. In addition, the Tm in data set [2] turned out to be 57.1 °C.
Turning to GCTGCCGAAAGGCGAGC ((((((....))).))), the folding enthalpy in data set [1] was -18.6 kcal/mol. The Tm in data set [2] was found to be 64.3 °C.
GCTGCCGAAAGGCGGAGC ((((((....)))..))): in data set [1], the folding enthalpy was -12.6 kcal/mol. Further, the Tm in data set [2] amounted to 51.3 °C.
In the case of GCTGCCGAAAGGCTGAGC ((((((....)))..))), the folding enthalpy in data set [1] was -16.2 kcal/mol. In addition, the Tm in data set [2] was found to be 50.1 °C.
On to GCTGCGCGAAAGCAAAGC (((..((....))..))), for which the folding enthalpy in data set [1] was -30.6 kcal/mol. For the same sequence, in data set [2], the Tm amounted to 62 °C.
Turning to GCTGCGCGAAAGCCGAGC (((..((....))..))), the folding enthalpy in data set [1] is -17 kcal/mol. The Tm in data set [2] is 45 °C.
In the case of GCTGCGCGAAAGCGAGC (((.(((....)))))), the folding enthalpy in data set [1] is -14.3 kcal/mol. The Tm in data set [2] came out at 60.4 °C.
Turning to GCTGCGCGAAAGCGATGC ((..(((....)))..)), the folding enthalpy in data set [1] was -18.6 kcal/mol. Besides, the Tm in data set [2] was determined as 58 °C.
As for GCTGCGCGAAAGCGTGGC ((..(((....)))..)), the folding enthalpy in data set [1] was -24.3 kcal/mol. Besides, in data set [2], the Tm turned out to be 65.9 °C.
As to GCTGCGCGAAAGCTCTGC ((.(.((....)).).)), the folding enthalpy in data set [1] was -18.2 kcal/mol. In data set [2], the Tm was 42.3 °C.
Consider GCTGCGCGAAAGCTGAGC (((..((....))..))), for which the folding enthalpy in data set [1] is -13.2 kcal/mol. Moreover, the Tm in data set [2] was 43.8 °C.
GCTGCGGCGAAAGCCAGC (((..(((....)))))): the folding enthalpy in data set [1] is -10.7 kcal/mol. Moreover, the Tm in data set [2] is 57.4 °C.
GCTGCGGGAAACCACAGC ((((.((....)).)))): the folding enthalpy in data set [1] was -37.5 kcal/mol. Besides, the Tm in data set [2] came to 52.7 °C.

Values taken from the array DNA melting data of Ke et al. (doi:10.1101/2024.01.08.574731).
